Values after ≈ are worked out from the molar mass of the structure shown.
Assays:
HCT-116 [1] = test: Cytotoxicity against human HCT116 cells after 5 days by Alamar Blue assay; assay type: functional, cell-based; details: HCT-116, 120 h
In short: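 Colon cancer HCT-116 cells were seeded in complete medium, and inhibitors were added after 24 h at 0.1–100 µM in quadruplicate. After 5 days, Alamar Blue was added and plates were incubated a further 4 h. Fluorescence was read at ex 530/em 590 nm. IC50 is the concentration giving 50% inhibition of proliferation.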

[2] = biological target: T1, Histone deacetylase (Homo sapiens) (UniProt Q13547+O15379+Q9UBN7+Q92769+Q9UQL6+Q8WUI4+Q9BY41+Q96DB2+P56524+Q9UKV0+Q969S8); test: Inhibition of HDAC (unknown origin) at 0.1 uM; assay type: protein assay
In short: (§1)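 HeLa nuclear extract HDAC incubated with an acetylated-lysine substrate and inhibitor. Deacetylated substrate mixed with developer gives a fluorophore, read at ex/em 335/460 nm. Two-point screen at 0.1 and 1.0 µM, expressed as % inhibition. Triplicate determinations, averaged.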

[3] = biological target: T1, Histone deacetylase (Homo sapiens); test: Inhibition of HDAC (unknown origin) at 1 uM; assay type: protein assay; in short: as §1
Histone deacetylase = test: Inhibition of HDAC in human HeLa cells assessed as deacetylation of substrate by fluorescence plate reader analysis; assay type: cell-based
In short: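 Enzyme source: HeLa cell nuclear extract (partially purified HDAC). Extract incubated with an acetylated-lysine substrate in the presence of inhibitor; a developer then releases a fluorophore from the deacetylated substrate, read at ex/em 335/460 nm. IC50 is the concentration giving 50% inhibition of enzymatic activity, from triplicate runs averaged. SAHA and LAQ-xx were positive controls.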

[4] = Aqueous solubility of the compound at pH 7.4; assay type: physicochemical
HCT-116 [5] = test: Antitumor activity against human HCT116 cells xenografted in CD1 mouse assessed as reduction in tumor volume at 50 mg/kg, po; assay type: functional; set-up: scale not given: the % may be the effect or the level left
In short: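 Female CD1 nude (nu/nu) athymic mice were dosed orally at 50 and 100 mg/kg for 21 days, n = 4 per group. Vehicle control was 0.5% CMC at 10 mL/kg. Read-out was tumor volume inhibition (TVI).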

| SMILES | IC50 (HCT-116 [1]) [µM] | inhibition [2] [%] | inhibition [3] [%] | IC50 (Histone deacetylase) [µM] | solubility [4] [µg/mL] | Activity (HCT-116 [5]) [%] |
| --- | --- | --- | --- | --- | --- | --- |
| N[C@@H](Cc1ccccc1)C(=O)Nc1ccc2cc(C(=O)NO)sc2c1 | 5 | 54 | 81 | – | – | – |
| Cc1ccc2cc(C(=O)NO)sc2c1 | – | – | – | 1.76 | – | – |
| O=C(NO)c1cc2ccc(COc3cccc(F)c3)cc2s1 | – | 23 | 68 | – | – | – |
| COc1ccc(CC(=O)Nc2ccc3cc(C(=O)NO)sc3c2)cc1 | 0.49 | 75 | 84 | – | – | – |
| CN(C(=O)CCc1ccccc1)c1ccc2cc(C(=O)NO)sc2c1 | – | 21 | 63 | – | 4 (≈ 11.3 µM) | – |
| O=C(NO)c1cc2cccc(Cl)c2s1 | – | – | – | 2.91 | – | – |
| O=C(Cc1ccncc1)Nc1ccc2sc(C(=O)NO)cc2c1 | 8.6 | 49 | 78 | – | 4 (≈ 12.2 µM) | – |
| CN(C)c1ccc(CC(=O)Nc2ccc3cc(C(=O)NO)sc3c2)cc1 | 0.5 | 57 | 82 | – | – | – |
| O=C(CCc1ccccc1)Nc1ccc2cc(C(=O)NO)sc2c1 | 2.6 | 42 | 76 | – | 4 (≈ 11.8 µM) | – |
| O=C(Cc1ccccc1)Nc1ccc2cc(C(=O)NO)sc2c1 | 0.1 | 71 | 85 | – | 4 (≈ 12.3 µM) | 26 |
| O=C(NCc1ccc2cc(C(=O)NO)sc2c1)c1ccccc1 | 0.25 | 93 | 87 | – | – | – |
| O=C(NO)c1cc2ccc(CN(CCO)C(=O)Nc3ccccc3)cc2s1 | 1.4 | 77 | 91 | – | – | – |
| CN(C(=O)CCc1ccccc1)c1ccc2sc(C(=O)NO)cc2c1 | – | 27 | 67 | – | 4 (≈ 11.3 µM) | – |
| O=C(NO)c1cc2ccc(NCCc3ccccc3)cc2s1 | – | 32 | 73 | – | 4 (≈ 12.8 µM) | – |
| O=C(NO)c1csc2ccccc12 | – | – | – | 76.13 | – | – |
| N[C@H](Cc1ccccc1)C(=O)Nc1ccc2cc(C(=O)NO)sc2c1 | 0.34 | 41 | 77 | – | – | – |
| Cc1ccc2cc(C(=O)NO)sc2c1F | – | – | – | 0.458 | – | – |
| COc1cccc2sc(C(=O)NO)cc12 | – | – | – | 3.79 | – | – |
| N[C@H](C(=O)Nc1ccc2cc(C(=O)NO)sc2c1)c1ccccc1 | 0.77 | 69 | 85 | – | – | – |
| O=C(NO)c1cc2cccc(C(F)(F)F)c2s1 | – | – | – | 9.19 | – | – |
| COc1ccccc1CC(=O)Nc1ccc2cc(C(=O)NO)sc2c1 | 0.55 | 54 | 81 | – | – | – |
| O=C(Cc1cccnc1)Nc1ccc2sc(C(=O)NO)cc2c1 | 17 | 49 | – | – | 4 (≈ 12.2 µM) | – |
| O=C(NO)c1cc2ccc(NCc3ccccc3)cc2s1 | 1.3 | 58 | 79 | – | 4 (≈ 13.4 µM) | – |
| O=C(Cc1ccccn1)Nc1ccc2cc(C(=O)NO)sc2c1 | 0.48 | 59 | 78 | – | 4 (≈ 12.2 µM) | – |
| O=C(CCc1ccccc1)Nc1ccc2sc(C(=O)NO)cc2c1 | – | 28 | 69 | – | 4 (≈ 11.8 µM) | – |
| O=C(NCc1ccc2cc(C(=O)NO)sc2c1)c1cccnc1 | 0.73 | 72 | 84 | – | – | – |
| O=C(NO)c1cc2ccccc2s1 | – | – | – | 2.17 | – | – |
| Cc1cc2sc(C(=O)NO)cc2cc1O | – | – | – | 0.989 | – | – |

| SMILES | IC50 (HCT-116 [1]) [µM] | inhibition [2] [%] | inhibition [3] [%] | IC50 (Histone deacetylase) [µM] | solubility [4] [µg/mL] | Activity (HCT-116 [5]) [%] |
| --- | --- | --- | --- | --- | --- | --- |
| O=C(NO)c1cc2ccsc2s1 | – | – | – | 1.08 | – | – |
| O=C(NO)c1cc2c(Cl)cccc2s1 | – | – | – | 11.63 | – | – |
| N[C@H](CCc1ccccc1)C(=O)Nc1ccc2cc(C(=O)NO)sc2c1 | 0.32 | 44 | 78 | – | – | – |
| O=C(NO)c1cc2ccc(CN(CCO)Cc3ccccc3)cc2s1 | 0.83 | 52 | 80 | – | – | – |
| O=C(NO)c1cc2ccc(CN(CCO)c3ccccc3)cc2s1 | 1.7 | 53 | 76 | – | – | – |
| O=C(NO)c1cc2ccc(COc3ccccc3F)cc2s1 | – | 22 | 58 | – | – | – |
| O=C(NO)c1cc2ccc(CSc3ccc(F)cc3)cc2s1 | – | < 20 | 24 | – | – | – |
| COc1cccc(CC(=O)Nc2ccc3cc(C(=O)NO)sc3c2)c1 | 0.6 | 65 | 83 | – | – | – |
| O=C(NO)c1cc2cc(NCCc3ccccc3)ccc2s1 | – | 28 | 61 | – | 4 (≈ 12.8 µM) | – |
| O=C(Cc1ccc2c(c1)OCO2)Nc1ccc2cc(C(=O)NO)sc2c1 | – | 55 | 78 | – | – | – |
| O=C(Cc1ccncc1)Nc1ccc2cc(C(=O)NO)sc2c1 | 1.8 | 66 | 84 | – | 4 (≈ 12.2 µM) | – |
| O=C(Cc1cccnc1)Nc1ccc2cc(C(=O)NO)sc2c1 | 3 | 62 | 83 | – | 4 (≈ 12.2 µM) | – |
| O=C(Cc1ccccc1)Nc1ccc2sc(C(=O)NO)cc2c1 | 1.3 | 48 | 82 | – | 4 (≈ 12.3 µM) | – |
| O=C(Cc1ncc[nH]1)Nc1ccc2cc(C(=O)NO)sc2c1 | – | 24 | 78 | – | – | – |
| O=C(NO)c1cc2ccc(CN3CCc4ccccc4C3)cc2s1 | 1.3 | 53 | 83 | – | – | – |
| N[C@@H](C(=O)Nc1ccc2cc(C(=O)NO)sc2c1)c1ccccc1 | 0.5 | 70 | 85 | – | – | – |
| O=C(Cc1ccccn1)Nc1ccc2sc(C(=O)NO)cc2c1 | – | 39 | 74 | – | 4 (≈ 12.2 µM) | – |
| O=C(NO)c1cc2cc(NCc3ccccc3)ccc2s1 | – | 28 | 68 | – | 4 (≈ 13.4 µM) | – |
| N[C@@H](CCc1ccccc1)C(=O)Nc1ccc2cc(C(=O)NO)sc2c1 | 3.4 | 71 | 85 | – | – | – |
| O=C(NO)c1cc2sccc2s1 | – | – | – | 0.557 | – | – |
| O=C(Cc1ccsc1)Nc1ccc2cc(C(=O)NO)sc2c1 | 0.11 | 73 | 87 | – | – | – |
| COc1cc2cc(C(=O)NO)sc2cc1C | – | – | – | 1.35 | – | – |
| CN(C)CCCC(=O)Nc1ccc2cc(C(=O)NO)sc2c1 | 2.4 | 50 | 79 | – | 1310 (≈ 4080 µM) | – |
| N#Cc1cc2ccc(NC(=O)[C@H](N)c3ccccc3)cc2s1 | – | < 20 | < 20 | – | – | – |
| O=C(Cc1ccccc1)NCc1ccc2cc(C(=O)NO)sc2c1 | 1.2 | 60 | 88 | – | – | – |
| O=C(NCc1ccc2cc(C(=O)NO)sc2c1)c1ccco1 | 0.07 | 89 | 92 | – | – | – |
| O=C(NO)c1cc2ccc(COc3ccc(F)cc3)cc2s1 | – | < 20 | 31 | – | – | – |
